# Source: PubChem
# Compounds with a hit are over-represented: about 1.6% of the library has one in this group of screens.
# PfG6PD inh – PfG6PD (Plasmodium falciparum) enzyme inhibition | inhibition, % at 20 µM | hit rate 0.78% among 350,000 | PfGluPho enzyme, NADPH resazurin-diaphorase fluorescence;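 active = inhibition reaching at least a set limit at 20 µM in the primary screen, cut at about 59% in these data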;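 also: 0% = DMSO wells with substrate and 100% = DMSO wells lacking glucose-6-phosphate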
# T cell HTS – modulates CD8 T cell binding to vesicles; 2C CD8+ T cell-vesicle binding, flow cytometry; stronger effect = lower value; response (vesicle binding), % at 7 µM; hit rate 0.068% among 330,000; AID 2052;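 active = response, share of CD8 T cells binding vesicles, and their 90th percentile fluorescence all below set limits, cut at about 80% in these data, passing the limit was not always enough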;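 also: values below 100% mean blocked vesicle binding to the CD8+ T cells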
#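 Read-out – percent CD8+ FL2 mean versus row control · System – murine 2C transgenic CD8+ T lymphocytes · Times – 1.5 h cell–vesicle binding at 37 °C, then 20 min icy labelling · Control set – naked vesicles low, QL9 vesicles with vehicle high · Detection – cytometric PE anti-B7-1 and Alexa647 anti-CD8 signals after 1% paraformaldehyde fixation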
# HKDC1 inh – blocks human hexokinase HKDC1 activity; AID 493160; Q2TB90; inhibition, % at 20 µM; hit rate 0.16% among 340,000; recombinant HKDC1, G6PDH/diaphorase resazurin coupled fluorescence;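 active = inhibition above about 35% when tested at 20 µM, limit read from the data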;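 also: plate controls were DMSO wells with enzyme for no effect and DMSO wells lacking enzyme for full effect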
#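 Test system: recombinant HKDC1 (HK5) hexokinase enzyme, produced in-house; Amount: enzyme 5 µg/mL final; Buffer or medium: Tris pH 8.0 buffer with MgCl2, Tween-20, BSA, BME; Reagent: glucose and ATP substrates; Doses: 20 µM test compound, 1% DMSO; Incubation: 90 min reaction incubation at room temperature, dark; Detection: resorufin fluorescence at 613 nm.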
# PKA-R2B activ – activators of human PKA-R2B complex; PKA-R2B holoenzyme dissociation, Cy5-IP20 fluorescence polarization; R2B truncated from residue 108, S112A mutant; 0% DMSO only, 100% 113 µM cGMP; hit rate 0.079% among 340,000; activation, % at 11.4 µM; AID 504700;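 active = activation above a cutoff set at the mean over all compounds plus 3 SD, cut at about 18% in these data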;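 also: higher means more holoenzyme dissociation and a rise in polarization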
# PKA-R1A act – activators of PKA-R1A complex; P00514+P68181; PKA-R1A dissociation, Cy5-IP20 fluorescence polarization; scaled: DMSO 0%, 113 µM cGMP 100%; activation, % at 11.4 µM; hit rate 0.083% among 340,000; AID 504707;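 active = percent activation above the mean of all tested compounds plus 3 SD, cut at about 19% in these data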;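 also: higher means more PKAc released from R1A so a rise in polarization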
# ATG4B inh – inhibitors of human ATG4B cysteine protease | Q9Y4P1 | ATG4B cleavage of LC3-PLA2, NBD-HPC fluorescence, 1 h | inhibition, % at 8.33 µM | hit rate 0.51% among 340,000 | AID 504462; in the data active = inhibition above about 40%
# Target sequence (Q9Y4P1 whole entry, looked up): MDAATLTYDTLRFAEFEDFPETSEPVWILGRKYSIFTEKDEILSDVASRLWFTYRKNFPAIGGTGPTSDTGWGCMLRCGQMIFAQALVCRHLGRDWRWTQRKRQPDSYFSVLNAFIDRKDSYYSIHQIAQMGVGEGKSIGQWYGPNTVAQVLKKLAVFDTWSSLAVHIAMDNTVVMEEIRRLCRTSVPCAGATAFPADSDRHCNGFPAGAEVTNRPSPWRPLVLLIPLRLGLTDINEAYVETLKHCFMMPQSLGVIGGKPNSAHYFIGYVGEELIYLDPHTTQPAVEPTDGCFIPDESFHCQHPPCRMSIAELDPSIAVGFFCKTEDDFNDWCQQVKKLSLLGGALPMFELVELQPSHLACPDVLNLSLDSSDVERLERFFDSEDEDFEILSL
# An asterisk follows results filed as active; i = inactive; x = no result given.
SMILES,PfG6PD inh,T cell HTS,HKDC1 inh,PKA-R2B activ,PKA-R1A act,ATG4B inh
CCOC(=O)CSc1nc(C)cc(=O)[nH]1,-16,231,-8,-9,3,2
CC(=S)/C=C1\Sc2ccccc2N1C,47,414,-8,6,-7,-9
CCCCc1nnc(SCC(=O)Nc2nccs2)n1C,7,724,-1,-1,-5,-6
O=C1/C(=C/c2ccc(N3CCOCC3)o2)SC(=Nc2ccccc2)N1CCc1c[nH]c2ccccc12,77*,767,10,3,0,-3
CCOc1ccc(CCNC(=O)CCS(=O)(=O)c2ccc(C)cc2)cc1OCC,-5,0.0*,-7,-5,-19,-2
CC(=O)Nc1c(C(=O)Nc2ccc3c(c2)OCO3)oc2ccccc12,17,498,-2,-6,-2,-7
Cc1ccc(CSC2=NCCN2S(=O)(=O)c2ccc(C)cc2)cc1,15,x,x,-7,-4,x
NCCCC[C@H]1NC(=O)[C@H](CCC(=O)O)NC(=O)c2cc([N+](=O)[O-])cc(I)c2OCC[C@@H](C(N)=O)NC1=O,-2,643,10,x,x,44*
CN(C)c1c([N+](=O)[O-])cc(N2C(=O)C=CC2=O)cc1[N+](=O)[O-],103*,x,0,-1,10,1
COc1ccc(OC)c(N)c1,62*,197,17,-2,2,12
C=CCOc1ccc(/C=N/n2nnnc2N)cc1OC,-14,279,0,-11,3,2
COc1cccc(OC)c1-c1nnc(-c2cn(C)c3ccccc23)o1,0,33*,-7,3,-3,-11
COc1ccc(OC)c(CCNC(=O)Cn2sc3nc(C)cc(C)c3c2=O)c1,x,358,x,x,x,x
O=C(NC1CC1)c1sc2cc(F)ccc2c1Cl,-16,401,0,-8,-5,5
COc1cccc(-c2c(C(=O)N/N=C/c3cccs3)nnn2-c2nonc2N)c1,59*,358,11,11,-7,-10
CCn1nnc2cc(C(=O)Nc3cc(OC)cc(OC)c3)ccc21,6,236,3,-1,-2,-6
Nc1nnc(SCCOc2ccc(Br)cc2)s1,12,0.0*,0,-4,-9,6
CC[C@@]1(C(=O)OC)N[C@H](CN(C)S(=O)(=O)c2ccc(C(F)(F)F)cc2)[C@@H]2C(=O)N(C)C(=O)[C@@H]21,17,198,-1,-8,-10,x
Nc1nonc1-n1nnc(C(=O)N/N=C/c2ccc(F)cc2)c1-c1ccc2c(c1)OCO2,-4,254,-4,-2,-15,5
COc1ccc(N2C(=O)c3ccccc3C2O)cc1 (stereo not drawn),-7,532,-1,-4,-3,9
Cc1ccc2[nH]cc(CCNC(=O)/C=C/c3ccco3)c2c1,27,78*,0,2,3,3
Cc1cc2c(N=O)c(NO)ccc2[nH]1,70*,600,-3,-4,-9,-2
O=C1C(Cl)=C(Nc2ccccc2)C(=O)c2ccccc21,-17,548,-38,-8,-7,-1
NNC(=O)CN1C(c2cccc(Cl)c2)=Nc2ccc(Br)cc2C1c1ccccc1 (stereo not drawn),27,536,3,5,-8,-8
O=C(OC1C2C=CC1C1C(=O)NC21)c1ccccc1 (stereo not drawn),-5,x,x,1,1,x
SMILES,PfG6PD inh,T cell HTS,HKDC1 inh,PKA-R2B activ,PKA-R1A act,ATG4B inh
CCCC(=O)Nc1ccc(Cl)c(NC(=O)c2cccnc2)c1,-11,0.0*,-7,1,-9,-12
O=C(c1ccccc1)c1cc(Cl)ccc1N1C(=O)C=CC1=O,112*,x,-4,-1,1,-13
C[C@H](CO)N1C[C@H](C)[C@@H](CN(C)S(=O)(=O)c2cn(C)cn2)Oc2ccc(NC(=O)NC3CCCCC3)cc2C1=O,-3,350,2,1,-7,9
Cc1cc(CN2CCCC(C(=O)Nc3ccc(-c4nc5ccccc5[nH]4)cc3)C2)n[nH]1 (stereo not drawn),0,464,1,4,1,-10
N#CC(C#N)=C1C=CC=CN1/C(=C\c1ccco1)C(=O)c1ccc(Br)cc1,59*,263,20,-4,-8,3
Cc1ccc(S(=O)(=O)N2CCC(C(=O)Nc3cc(C(F)(F)F)ccc3N3CCOCC3)CC2)cc1C,7,48*,1,2,5,-17
O=C(CSc1nc2ccccc2c(=O)n1CC1CCCO1)Nc1ccc(F)cc1 (stereo not drawn),8,441,1,5,-4,-11
Cc1ncc([N+](=O)[O-])n1Cc1cccc(F)c1,-10,72*,-2,-2,-6,-13
CCCc1ccc(C2=Nn3c(nnc3C(C)C)SC2)cc1,60*,187,-7,-18,-2,-11
C#CCOCCOCCOCCNc1nc(N2CCN(C(=O)CCCCCCCCCCNC(=O)[C@H](CCCCN)n3cc(CCO)nn3)CC2)nc(N2CCN(C(=O)CCCCCCCCCCNC(=O)[C@H](CCCN=C(N)N)n3cc(C[C@@H](C)CC)nn3)CC2)n1,62*,698,-3,-4,6,70*
COc1ccc(N2CCN(c3ccnc4cc(Cl)ccc34)CC2)cc1,8,319,0,5,-2,-16
COC(=O)C1=C(C)NC(C)=C(C(=O)OC)C1c1ccccc1[N+](=O)[O-],75*,754,-6,-3,-4,5
CSC1=C(C#N)C(c2ccc(C(C)C)cc2)CC(=O)N1 (stereo not drawn),5,451,-1,4,12,-10
